# Assay outcomes from PubChem BioAssay.
# TRPC6 act – activators of mouse TRPC6 channel; Q61143; HEK293-TRPC6 membrane potential dye fluorescence; stronger effect = higher value; B-score at 10 µM; actives 0.13% (n = 310,000); AID 2550;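 active = B-score of the integrated fluorescence ratio above library mean plus 3 SD, and starting fluorescence ratio within library mean plus 5 SD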;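 also: higher score means more depolarization so channel activation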
# TRPC4 PAM – allosteric potentiators of mouse TRPC4 channel | AID 2227 | B-score at 10 µM | Q9QUQ5 | actives 0.42% (n = 310,000) | HEK293 TRPC4beta/mu-opioid, DAMGO EC20, Fluo-4 Ca2+ flux; stronger effect = higher value;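 active = B-score of calcium response area above 5 SD of library B-scores, with initial fluorescence ratio within 5 SD of library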;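 also: B-score of integrated fluorescence ratio over time as area under calcium response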
# TRPC6 inhibitor – mouse TRPC6 channel inhibition. actives 1.1% (n = 310,000). HEK293-TRPC6, membrane potential dye, ACh-evoked depolarization; stronger effect = lower value. B-score at 10 µM;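 active = B-score under library mean minus 3 SD, initial fluorescence not abnormally high, positive integrated signal ratio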;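 also: B-score derived from integrated fluorescence ratio over the kinetic read; more negative B-score means stronger inhibition of depolarization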
# TRPC4 act – TRPC4 (mouse) channel activation; Q9QUQ5; HEK293 TRPC4beta/mu-opioid, Fluo4 calcium fluorescence; stronger effect = higher value; B-score at 10 µM; actives 0.49% (n = 310,000); AID 2237;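 active = B-score above 5 SD of library B-scores, and initial fluorescence ratio not above library mean plus 5 SD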;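 also: positive B-score marks a calcium rise read as TRPC4 activation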
#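 Incubation: 45 min room-temperature Fluo4 loading, 110 s read / System: HEK293 cells stably co-expressing mouse TRPC4beta and mu-opioid receptor / Signal: Fluo4 fluorescence, kinetic / Control set: buffer (low) and maximal DAMGO (high) / Measure: integrated baseline-normalised fluorescence ratio, converted to per-well B score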
# TRPC4 inh – blocks the mouse TRPC4 cation channel; HEK293 TRPC4beta/mu-opioid, DAMGO-evoked Fluo4 calcium flux; stronger effect = lower value; actives 0.39% (n = 300,000); B-score at 10 µM; Q9QUQ5;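 active = B-score over 3 SD under the library average, no early fluorescence shift, positive overall ratio signal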
#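 Assay system: Stable TRPC4beta/mu-opioid receptor HEK293 cells | Reagent: DAMGO in two steps, submaximal then maximal | Compound dosing: Single concentration per test compound | Signal: Fluo4 Ca2+ flux fluorescence | Evaluation: Per-well B score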
# TRPC4 sel inh 2 – second check of whether TRPC6 inhibitors also affect mouse TRPC4. HEK293 TRPC4/MOR, membrane potential dye fluorescence; channel activated by saturating DAMGO dose. actives 42% (n = 920). inhibition, % at 10 µM. shares compounds with TRPC6 inhibitor;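 active = compounds whose fluorescence signal differed from control wells by over 3 SD, either direction, in both duplicate plates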
# TRPC4 spec – tests whether TRPC6 inhibitors also affect mouse TRPC4 | AID 2777 | actives 61% (n = 920) | shares compounds with TRPC6 inhibitor | activity change, negative = inhibition, % at 10 µM | HEK293 TRPC4/mu-opioid, membrane potential fluorescence;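 active = rise or fall in signal beyond 3 SD of buffer-only wells in both replicate plates, either sign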;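 also: integrated kinetic ratio of fluorescence range over baseline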
# HEK293 MPD ctr 2-1 – second check of TRPC6 inhibitor effects in parental HEK293 cells; signal change vs control, % at 10 µM; AID 2779; shares compounds with TRPC6 inhibitor; parental HEK293 membrane potential dye fluorescence; maximal acetylcholine challenge after compound addition; actives 31% (n = 920);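 active = membrane potential signal moving either way by over 3 SD of the maximum-effect control, in both duplicate plates, meaning non-specific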
# HEK293 MPD ctr-1 – parental HEK293 nonspecific activity of TRPC6 inhibitors | shares compounds with TRPC6 inhibitor | parental HEK293 membrane potential dye fluorescence | membrane potential signal change, % at 10 µM | actives 60% (n = 920);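 active = membrane potential signal shifting up or down by more than 3 SD of buffer-only wells, on both duplicate plates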
# HEK293 MPD ctr-2 – parental HEK293 nonspecific activity of TRPC6 modulators | shares compounds with TRPC6 inhibitor | membrane potential dye fluorescence | membrane potential signal change, % at 10 µM | actives 51% (n = 2,400);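 active = membrane potential signal moves up or down beyond 5 SD from buffer-only wells, on both duplicate plates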
# HEK293 MPD ctr 2-2 – second check of TRPC6 modulator effects in parental HEK293 cells. shares compounds with TRPC6 inhibitor. membrane potential dye fluorescence; after compound, maximal acetylcholine stimulation. inhibition, % at 10 µM. actives 14% (n = 2,400);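 active = membrane potential signal drops by more than 5 SD from the mean control signal, in both duplicate plates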;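 also: plate controls were acetylcholine ECmax control wells for no effect and buffer only wells for full effect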
# TRPC4/MOR mod – mouse TRPC4 off-target activity of TRPC6 modulators; shares compounds with TRPC6 inhibitor; HEK293 TRPC4/mu-opioid, membrane potential fluorescence; percent change from control (negative = decrease, positive = increase), % at 10 µM; actives 69% (n = 2,400);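 active = membrane potential signal moved up or down beyond 5 SD of buffer control wells, in both duplicate plates, actives on both sides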;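 also: plate controls were assay buffer wells for no effect and DAMGO maximal-effect wells for full effect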
# TRPC4/MOR inh 2 – second selectivity test of TRPC6 modulators against mouse TRPC4; actives 55% (n = 2,400); inhibition, % at 10 µM; HEK293 TRPC4/mu-opioid, membrane potential dye fluorescence; stimulated with maximal-effect DAMGO; shares compounds with TRPC6 inhibitor; AID 488928;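 active = drop in membrane potential signal beyond 5 SD of the control wells in both duplicate plates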;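 also: TRPC4 counter screen for TRPC6 hits run under conditions tuned for TRPC6 not TRPC4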
# TRPC6 inh conf – mouse TRPC6 inhibitor confirmation; shares compounds with TRPC6 inhibitor; HEK293-TRPC6, membrane potential dye, ACh-evoked depolarization; inhibition, % at 10 µM; actives 43% (n = 3,300); AID 488960;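 active = fluorescence ratio falls more than 5 SD below the full-stimulation control mean, in both duplicate runs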;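 also: integrated fluorescence ratio of peak minus minimum over baseline after agonist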
# TRPC6 act conf – confirmation of mouse TRPC6 activators. AID 488961. activation, % at 10 µM. actives 11% (n = 2,800). shares compounds with TRPC6 inhibitor. HEK293-TRPC6 membrane potential dye fluorescence, FDSS;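 active = ratio signal rise beyond 5 SD above unstimulated control wells' mean, seen in both duplicate runs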;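 also: plate controls were buffer EC0 wells for no effect and acetylcholine ECmax response for full effect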
# The depositor's hits bear a star; i = inactive; . = no result shown. Rows were chosen to be rich in hits. Some 2.3% of all compounds tested hit in one or more screens of this group.
SMILES,TRPC6 act,TRPC4 PAM,TRPC6 inhibitor,TRPC4 act,TRPC4 inh,TRPC4 sel inh 2,TRPC4 spec,HEK293 MPD ctr 2-1,HEK293 MPD ctr-1,HEK293 MPD ctr-2,HEK293 MPD ctr 2-2,TRPC4/MOR mod,TRPC4/MOR inh 2,TRPC6 inh conf,TRPC6 act conf
C=CCOc1cccc(NC(=O)c2ccccc2SC)c1,i,i,i,i,i,.,.,.,.,.,.,.,.,.,.
Cc1ccc(S(=O)(=O)Nc2ccc(NC(=O)CN3CCCCC3)cc2)cc1,13*,i,-6.8*,i,i,.,.,.,.,i,i,8.5%*,i,83%*,118%*
C=CCn1c(=N)c(C(=O)NCCCOC)cc2c(=O)n3ccccc3nc21,i,i,i,i,i,.,.,.,.,.,.,.,.,.,.
CCOc1ccc(S(=O)(=O)N2CCCCC2)cc1NC(=O)C1CSC2(C)CCC(=O)N12 (stereo not given),12*,i,-8.3*,i,i,.,.,.,.,152%*,i,33%*,i,68%*,106%*
COc1ccc(N2CCN(C(CNC(=O)C(=O)NC3CCCC3)c3ccco3)CC2)cc1 (stereo not given),i,i,i,i,i,.,.,.,.,.,.,.,.,.,.
CCOC(=O)c1c(C)n(-c2ccccc2)c2ccc(O)c(CN(C)C)c12,i,i,-6.5*,i,i,.,.,.,.,-90%*,i,-18%*,65%*,69%*,i
CC(C)c1ccc2c(c1)CCC1C(C)(CN)CCCC21C (stereo not given),i,i,-6.4*,i,i,.,.,.,.,-82%*,i,-12%*,81%*,58%*,i
CCOC(=O)c1c(C)[nH]c(N=Nc2ccc(OC)cc2)c1C,i,i,i,i,i,.,.,.,.,.,.,.,.,.,.
Cc1cc(C)c(C#N)c(SCCN2CCOCC2)n1,i,i,i,i,i,.,.,.,.,.,.,.,.,.,.
COc1cc(C)ccc1NC(=O)c1ccc(S(=O)(=O)N2CCOCC2)cc1,i,i,-6.1*,i,i,.,.,.,.,i,i,i,i,i,i
Cc1ccc(C)c(OC(=O)c2cccnc2Cl)c1C,i,i,-6.2*,i,i,.,.,.,.,i,i,i,i,i,i
COc1cc(-c2nc3ccccn3c2/N=C/c2cc(OC)c(O)cc2Cl)ccc1O,i,i,-5.8*,i,i,.,.,.,.,i,i,-10%*,34%*,i,i
CCCc1cc(C(=O)Nc2cc(OC)c(Cl)cc2OC)no1,i,i,i,i,i,.,.,.,.,.,.,.,.,.,.
CCN1CCN(c2c(Cl)cccc2NC(=O)c2ccc([N+](=O)[O-])cc2)CC1,i,i,-5.9*,99*,i,.,.,.,.,-225%*,i,-34%*,63%*,i,i
